Measured values from different studies.
Target: Dual specificity mitogen-activated protein kinase kinase 7 (MAP2K7, Homo sapiens, UniProt O14733)
Residues used in one study (O14733 1-419): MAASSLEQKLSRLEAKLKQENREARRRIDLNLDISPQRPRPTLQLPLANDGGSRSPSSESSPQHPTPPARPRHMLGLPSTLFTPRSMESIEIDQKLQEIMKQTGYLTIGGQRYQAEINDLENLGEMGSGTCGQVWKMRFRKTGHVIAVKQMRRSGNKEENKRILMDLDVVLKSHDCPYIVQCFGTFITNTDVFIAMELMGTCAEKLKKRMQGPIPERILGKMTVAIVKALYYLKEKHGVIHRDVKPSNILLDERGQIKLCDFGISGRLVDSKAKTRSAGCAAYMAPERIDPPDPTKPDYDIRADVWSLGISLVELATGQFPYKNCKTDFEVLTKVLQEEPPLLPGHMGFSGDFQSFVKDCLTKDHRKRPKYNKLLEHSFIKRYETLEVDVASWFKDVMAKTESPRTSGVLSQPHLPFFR

Compound	observed	mode	technique	concentration	quantity	value
Nc1ncnc2occ(-c3ccc(NC(=O)Nc4cc(C(F)(F)F)ccc4F)cc3)c12	cell-free assay	inhibitor		20 µM	remaining signal	2.9%
N[C@@H]1CCN(c2nccc(-c3cnn4ncccc34)n2)C1	binding			1 µM	remaining binding	100%
C[C@H](NC(=O)c1cnc2n1[C@](C)(Cc1ccc(C#N)cc1)C(=O)N2c1cc(Cl)c(F)c(Cl)c1)C(=O)NC1(c2ccccn2)CC1	cell-free assay		competition with immobilised ligand	1 µM	remaining binding	100%
CNC(=O)c1cc(Oc2ccc(NC(=O)Nc3ccc(Cl)c(C(F)(F)F)c3)cc2)ccn1	enzyme activity	inhibitor		10 µM	inhibition	40%
O=C(Nc1cnn(-c2csc(C(=O)NC3COC3)c2)c1)Nc1c(F)cccc1Cl	enzyme activity	inhibitor		5 µM	remaining activity	135%
CCN(CC)CCNC(=O)c1c(C)[nH]c(/C=C2\C(=O)Nc3ccc(F)cc32)c1C	enzyme activity	inhibitor		10 µM	inhibition	31%
Cc1ccc(C(=O)Nc2ccc(CN3CCN(C)CC3)c(C(F)(F)F)c2)cc1C#Cc1cnc2cccnn12	enzyme activity	inhibitor		23.5 nM	remaining activity	75%
CC(C)(C)c1nc2c(s1)c1nc(N)ncc1c1ccc(NS(=O)(=O)c3c(F)cccc3F)c(F)c12	enzyme activity	inhibitor	radiometric	1 µM	remaining activity	83%
F[C@@H]1CCN(c2nccc(-c3cnn4ncccc34)n2)C1	binding			1 µM	remaining binding	100%
CC(C)(C)c1nc(-c2cccc(NS(=O)(=O)c3c(F)cccc3F)c2F)c(-c2ccnc(N)n2)s1	enzyme activity	inhibitor	radiometric	1 µM	remaining activity	78%
Cc1cc(NC(=O)c2cccc(S(F)(F)(F)(F)F)c2)cc(-n2ccn3nc(-c4cccnc4)cc23)c1	cell-free assay		competition with immobilised ligand	1 µM	remaining binding	89.7%
Cc1sc(C(=O)NC2COC2)cc1-n1cc(NC(=O)Nc2c(F)cccc2Cl)cn1	enzyme activity	inhibitor		10 µM	remaining activity	120%
